Measurements as given in ChEMBL document CHEMBL1158703, “Psychopharmacological profile of the alkaloid psychollatine as a 5HT2A/C serotonin modulator” (2005).
The source made the active and inactive calls.

Columns and labels:
Mus musculus [1] = assay: Anxiolytic activity against CF1 mouse assessed as increase in number of head dips at 7.5 mg/kg after 30 mins by hole-board assay; assay type: functional, organism-based; set-up: dose 7.5 mg/kg
Summary of the method: (§1)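 Hole-board set 15 cm high and divided into 16 squares, with photocells counting head-dips. Male CF1 mice were dosed i.p. and placed centrally 30 min later under dim light. Over 5 min, head-dips, rearings and squares crossed were counted. Values are mean ± SEM (N = 15), analysed by one-way ANOVA then SNK.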

Mus musculus [2] = assay: Anxiolytic activity against CF1 mouse assessed as increase in number of rearings at 7.5 mg/kg after 30 mins by hole-board assay; assay type: functional, organism-based; set-up: dose 7.5 mg/kg; summary of the method: as §1
Mus musculus [3] = assay: […] of CF1 mouse assessed as reduction in step down latency at 10 mg/kg by passive avoidance test; assay type: functional
Mus musculus [4] = assay: Effect on long term memory of CF1 mouse assessed as reduction in step down latency at 100 mg/kg by passive avoidance test; assay type: functional
Summary of the method: (§2)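 Step-down inhibitory avoidance in male CF1 mice dosed i.p. immediately after training, during which a 0.3 mA foot shock for 15 s followed stepping down. Test step-down latency was recorded 24 h later without shock, with a 300 s cutoff. N = 20 per group; values are median (interquartile range).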

Mus musculus [5] = assay: Anxiolytic activity against CF1 mouse assessed as increase in number of crossings at 7.5 mg/kg after 30 mins in presence of ritanserin by hole-board assay; assay type: functional, organism-based; set-up: dose 7.5 mg/kg
Summary of the method: (§3)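 Male CF1 mice received ritanserin 2 mg/kg i.p. in 10% DMSO 30 min before the test drug at 7.5 mg/kg i.p. The 5 min hole-board session began 30 min later, counting head-dips, crossings and rearings. Values are mean ± SEM (N = 8-14), analysed by ANOVA/SNK.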

Mus musculus [6] = assay: […] of CF1 mouse assessed as reduction in step down latency at 30 mg/kg by passive avoidance test; assay type: functional
Mus musculus [7] = assay: […] of CF1 mouse assessed as reduction in step down latency at 3 mg/kg by passive avoidance test; assay type: functional
Mus musculus [8] = species: Mus musculus; assay: Anticonvulsant activity against CF1 mouse assessed as protection against PTZ-induced convulsions for 60 mins; assay type: functional, organism-based
Summary of the method: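 Male adult CF1 mice (n = 10/group) dosed i.p.; 30 min later pentylenetetrazol 88 mg/kg s.c. Each mouse placed alone in an acrylic chamber and watched 60 min for clonic convulsions lasting over 3 s. Read-out is the fraction of mice convulsing, analysed by Fisher's exact test.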

Mus musculus [9] = assay: Potentiation of pentobarbital-induced sleeping time in CF1 mouse at 100 mg/kg; assay type: functional, organism-based; set-up: dose 100 mg/kg
Summary of the method: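 Male CF1 mice (N = 9-12) were dosed i.p. and given sodium pentobarbital 40 mg/kg i.p. 30 min later. Sleeping time was recorded as the interval from loss to recovery of the righting reflex. Values are mean ± SEM, analysed by ANOVA against controls.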

Mus musculus [10] = assay: Effect on locomotory activity in CF1 mouse assessed as change in spontaneous activity at 0.75 and 0.85 mg/kg; assay type: functional, organism-based; set-up: dose 0.85 mg/kg
Summary of the method: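 Mice were habituated singly for 10 min in photocell activity cages and then dosed i.p. Diazepam was given in 10% propylene glycol. After 30 min, crossings were recorded for 15 min. n = 10–16, ANOVA then SNK.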

Mus musculus [11] = assay: Anxiolytic activity against CF1 mouse assessed as increase in latency to enter in the dark compartment 7.5 mg/kg in presence of ritanserin for 5 mins; assay type: functional, organism-based; set-up: dose 7.5 mg/kg
Summary of the method: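 Male CF1 mice received ritanserin 2 mg/kg i.p. (in 10% DMSO) 30 min before the test drug at 7.5 mg/kg i.p. The light/dark test followed 30 min later, scoring latency to first entry and time in the light compartment. Values are mean ± SEM (N = 8-10), analysed by one-way ANOVA/SNK.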

Mus musculus [12] = assay: Anxiolytic activity against CF1 mouse assessed as increase in number of head dips at 15 mg/kg after 30 mins by hole-board assay; assay type: functional, organism-based; set-up: dose 15 mg/kg; summary of the method: as §1
Mus musculus [13] = assay: Anxiolytic activity against CF1 mouse assessed as reduction in number in crossings at 200 mg/kg after 30 mins by hole-board assay; assay type: functional, organism-based; set-up: dose 200 mg/kg; summary of the method: as §1
Mus musculus [14] = assay: Anxiolytic activity against CF1 mouse assessed as increase in number of head dips at 7.5 mg/kg after 30 mins in presence of ritanserin by hole-board assay; assay type: functional, organism-based; set-up: dose 7.5 mg/kg; summary of the method: as §3
Mus musculus [15] = assay: Effect on long term memory of CF1 mouse assessed as reduction in step down latency at 7.5 mg/kg by passive avoidance test; assay type: functional; summary of the method: as §2
Mus musculus [16] = assay: Effect on locomotory activity in CF1 mouse assessed as reduction in spontaneous activity at 100 mg/kg; assay type: functional, organism-based; set-up: dose 100 mg/kg
Summary of the method: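 Male CF1 mice were habituated 10 min in photocell activity cages, then dosed i.p. (n = 10-16). Thirty minutes later crossings were recorded over 15 min. Values are mean ± SEM, analysed by one-way ANOVA then SNK.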

Mus musculus [17] = assay: Antidepressant activity in CF1 mouse assessed as decrease in duration of immobility at 30 mg/kg during final 4 mins of the 6 mins session by forced swimming test; assay type: functional, organism-based; set-up: dose 30 mg/kg
Summary of the method: (§4)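 Male adult CF1 mice given i.p. doses in saline (pH 7.0), N = 10. Each mouse swam 6 min in a 30 cm-diameter cylinder holding 20 cm of water at 25 ± 1 °C. Immobility was timed over the last 4 min. Values are mean ± SEM, analysed by ANOVA against saline.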

Mus musculus [18] = assay: Anxiolytic activity against CF1 mouse assessed as suppression of oxotremorine-treated tremors at 100 mg/kg; assay type: functional, organism-based; set-up: dose 100 mg/kg
Summary of the method: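 Male CF1 mice were given the test drug i.p. in saline 30 min before oxotremorine 0.5 mg/kg. Each mouse was then placed alone in an acrylic cage for observation of tremor. Values are median (interquartile range), analysed by Kruskal–Wallis then Mann–Whitney U against saline + oxotremorine.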

Mus musculus [19] = assay: Anxiolytic activity against CF1 mouse assessed as increase in number of rearings at 15 mg/kg after 30 mins by hole-board assay; assay type: functional, organism-based; set-up: dose 15 mg/kg; summary of the method: as §1
Mus musculus [20] = assay: Anxiolytic activity against CF1 mouse assessed as reduction in number in head dips at 200 mg/kg after 30 mins by hole-board assay; assay type: functional, organism-based; set-up: dose 200 mg/kg; summary of the method: as §1
Mus musculus [21] = assay: Antidepressant activity in CF1 mouse assessed as decrease in duration of immobility at 7.5 mg/kg during final 4 mins of the 6 mins session by forced swimming test; assay type: functional; summary of the method: as §4
Mus musculus [22] = assay: Anxiolytic activity against CF1 mouse assessed as increase in number of rearings at 7.5 mg/kg after 30 mins in presence of ritanserin by hole-board assay; assay type: functional, organism-based; set-up: dose 7.5 mg/kg; summary of the method: as §3
Mus musculus [23] = assay: Antidepressant activity in CF1 mouse assessed as decrease in duration of immobility at 10 mg/kg during final 4 mins of the 6 mins session by forced swimming test; assay type: functional, organism-based; set-up: dose 10 mg/kg; summary of the method: as §4
Mus musculus [24] = assay: Anxiolytic activity against CF1 mouse assessed as increase in latency to enter in the dark compartment 7.5 mg/kg for 5 mins; assay type: functional, organism-based; set-up: dose 7.5 mg/kg
Summary of the method: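 Light/dark box with a black, room-lit small compartment and a white large compartment lit at 400 lx. Male CF1 mice were acclimated at least 1 h under dim red light and dosed i.p. 30 min before testing. Recorded were latency to first entry and time spent in the light area. Values are mean ± SEM (N = 19-22), analysed by one-way ANOVA then SNK.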

Mus musculus [25] = assay: Antidepressant activity in CF1 mouse assessed as decrease in duration of immobility at 3 mg/kg during final 4 mins of the 6 mins session by forced swimming test; assay type: functional; summary of the method: as §4
Mus musculus [26] = assay: Effect on short term memory of CF1 mouse assessed as reduction in step down latency at 7.5 mg/kg by passive avoidance test; assay type: functional
Mus musculus [27] = assay: […] of CF1 mouse assessed as reduction in step down latency at 0.85 mg/kg by passive avoidance test; assay type: functional

In the case of `COC(=O)C1=CO[C@@H](O[C@H]2O[C@H](CO)[C@@H](O)[C@H](O)[C@H]2O)[C@@H]2C([C@@H]3NCCc4c3[nH]c3ccccc43)=CC[C@H]12` [PSYCHOLLATINE], the Activity (Mus musculus [1]) is reported as “Active”, the Activity (Mus musculus [2]) is reported as “Active” and the Activity (Mus musculus [3]) is reported as 11.55 s. For the same compound, the Activity (Mus musculus [4]) was 9.5 s, the Activity (Mus musculus [5]) was “inactive” and the Activity (Mus musculus [6]) was 12.8 s. The Activity (Mus musculus [7]) was 11.8 s, the Activity (Mus musculus [8]) was “inactive” and the Activity (Mus musculus [9]) was “Active”. The Activity (Mus musculus [10]) was “inactive”, the Activity (Mus musculus [11]) was “inactive” and the Activity (Mus musculus [12]) was “Active”. The Activity (Mus musculus [13]) was “Active”, the Activity (Mus musculus [14]) was “inactive” and the Activity (Mus musculus [15]) was 13.1 s. For the same compound, the Activity (Mus musculus [16]) was “Active”, the Activity (Mus musculus [17]) was “inactive” and the Activity (Mus musculus [18]) was “Active”. The Activity (Mus musculus [19]) was “Active”, the Activity (Mus musculus [20]) was “Active” and the Activity (Mus musculus [21]) was 56.41 s. The Activity (Mus musculus [22]) was “inactive”, the Activity (Mus musculus [23]) was “inactive” and the Activity (Mus musculus [24]) was “Active”. For the same compound, the Activity (Mus musculus [25]) was 48.88 s, the Activity (Mus musculus [26]) was 9.6 s and the Activity (Mus musculus [27]) was 8.3 s.
